Source: ChEMBL document CHEMBL4041548, “Ester Prodrugs of IHVR-19029 with Enhanced Oral Exposure and Prevention of Gastrointestinal Glucosidase Interaction” (ACS Med Chem Lett, 2017)
pEC50, pIC50: −log10 of the molar value. The source made the active and inactive calls. The calls are words filed in the database; no cut-off is given here.

Assays:
Mus musculus [1] = assay: Prodrug activation in BALB/c mouse assessed as 3-(tert-butyl)-1-cyclohexyl-1-(6-((2R,3R,4R,5S)-3,4,5-trihydroxy-2-(hydroxymethyl)piperidin-1-yl)hexyl)urea half life at 25 mg/kg, po administered as single dose by LC-MS/MS analysis; assay type: organism-based; conditions: in vivo
In short: (§1)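 Male BALB/c mice dosed with the prodrugs or the parent orally (25 or 100 mg/kg) or intravenously (5 mg/kg). The parent compound was quantified in plasma and PK parameters were derived from it. The first sampling point was 5 min post-dose, and prodrugs were tracked up to 4 h.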

[2] = Metabolic stability in pooled mouse liver microsomes assessed as parent compound remaining at 200 uM measured after 60 mins by LC-MS/MS analysis; assay type: ADME, microsome; conditions: liver microsomes, read-out: Stability
In short: (§2)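 Prodrugs or parent incubated in pooled human or mouse liver microsomes for up to 60 min, with or without cofactor. Percent remaining and percent conversion to the parent were measured.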

[3] = Inhibition of endoplasmic reticulum alpha-glucosidase in human Huh7.5 cells infected with DENV assessed as reduction in viral growth by measuring DENV RNA level by qRT-PCR method; assay type: cell-based
In short: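 Huh7.5 cells infected with dengue virus and treated with a concentration series of the compounds (n = 4). DENV RNA was quantified by qRT-PCR and the EC50 was calculated.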

[4] = Metabolic stability in pooled mouse liver microsomes assessed as parent compound remaining at 200 uM measured after 60 mins in presence of NADPH and UDPGA by LC-MS/MS analysis; assay type: ADME, microsome; conditions: read-out: Stability; in short: as §2
[5] = Prodrug activation in simulated intestinal fluid assessed as 3-(tert-butyl)-1-cyclohexyl-1-(6-((2R,3R,4R,5S)-3,4,5-trihydroxy-2-(hydroxymethyl)piperidin-1-yl)hexyl)urea formation at 5 uM measured after 4 hrs by LC-MS/MS analysis
In short: (§3)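 Chemical stability assessed by incubation in simulated gastric fluid and simulated intestinal fluid; percent of compound remaining was measured.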

Bos taurus = species on record: Bos taurus; assay: Inhibition of endoplasmic reticulum alpha-glucosidase in MDBK cells infected with Bovine Viral Diarrhea virus assessed as reduction in BVDV envelope glycoprotein E2 level at 3 to 100 uM by immunoblot analysis; assay type: cell-based
In short: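 MDBK cells infected with BVDV, then treated with various concentrations of the compounds. Cell lysates were run on SDS-PAGE and immunoblotted for the E2 envelope glycoprotein, looking for a mobility shift and lower intensity, with β-actin as internal control.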

[6] = Metabolic stability in pooled human liver microsomes assessed as parent compound remaining at 200 uM measured after 60 mins by LC-MS/MS analysis; assay type: ADME, microsome; conditions: liver microsomes, read-out: Stability; in short: as §2
[7] = Half life in pooled mouse liver microsomes at 200 uM by LC-MS/MS analysis; assay type: ADME, microsome; conditions: liver microsomes; in short: as §2
[8] = Apparent permeability of the compound across basolateral side to apical side in human Caco2 cells assessed as drug recovery at 5 uM measured after 2 hrs by LC-MS/MS analysis; assay type: ADME, cell-based; conditions: Caco-2, read-out: Drug recovery
Mus musculus [9] = assay: Prodrug activation in BALB/c mouse assessed as 3-(tert-butyl)-1-cyclohexyl-1-(6-((2R,3R,4R,5S)-3,4,5-trihydroxy-2-(hydroxymethyl)piperidin-1-yl)hexyl)urea AUC(0 to infinity) at 25 mg/kg, po administered as single dose by LC-MS/MS analysis; assay type: organism-based; set-up: dose 25 mg/kg, time infinity, route oral; conditions: in vivo
Mus musculus [10] = assay: Prodrug activation in BALB/c mouse assessed as 3-(tert-butyl)-1-cyclohexyl-1-(6-((2R,3R,4R,5S)-3,4,5-trihydroxy-2-(hydroxymethyl)piperidin-1-yl)hexyl)urea Cmax at 100 mg/kg, po administered as single dose by LC-MS/MS analysis; assay type: organism-based; set-up: dose 100 mg/kg, route oral; conditions: in vivo; in short: as §1
Mus musculus [11] = assay: Prodrug activation in BALB/c mouse assessed as 3-(tert-butyl)-1-cyclohexyl-1-(6-((2R,3R,4R,5S)-3,4,5-trihydroxy-2-(hydroxymethyl)piperidin-1-yl)hexyl)urea Cmax at 5 mg/kg, iv as bolus administration by LC-MS/MS analysis; assay type: organism-based; set-up: dose 5 mg/kg, route intravenous; conditions: in vivo; in short: as §1
[12] = Metabolic stability in pooled human liver microsomes assessed as parent compound remaining at 200 uM measured after 60 mins in presence of NADPH and UDPGA by LC-MS/MS analysis; assay type: ADME, microsome; conditions: read-out: Stability; in short: as §2
[13] = Apparent permeability of the compound across apical side to basolateral side in human Caco2 cells assessed as drug recovery at 5 uM measured after 2 hrs by LC-MS/MS analysis; assay type: ADME, cell-based; conditions: Caco-2, read-out: Drug recovery
Mus musculus [14] = assay: Prodrug activation in BALB/c mouse assessed as 3-(tert-butyl)-1-cyclohexyl-1-(6-((2R,3R,4R,5S)-3,4,5-trihydroxy-2-(hydroxymethyl)piperidin-1-yl)hexyl)urea AUC(0 to infinity) at 100 mg/kg, po administered as single dose by LC-MS/MS analysis; assay type: organism-based; set-up: dose 100 mg/kg, route oral, time infinity; conditions: in vivo
[15] = Inhibition of pig liver endoplasmic reticulum alpha glucosidase-1 using 4-methylumbelliferyl-alpha-D-glucoside as substrate measured after 90 mins by fluorescence analysis; set-up: species or system Sus scrofa
[16] = Metabolic stability in mouse plasma assessed as parent compound remaining at 5 uM measured after 2 hrs by LC-MS/MS analysis; assay type: ADME, cell-free; conditions: read-out: Stability
In short: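 Compounds incubated in human or mouse plasma for 2 h. Percent remaining and percent conversion to the parent were determined.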

[17] = Stability in simulated intestinal fluid assessed as parent compound remaining at 5 uM measured after 4 hrs by LC-MS/MS analysis; in short: as §3
Mus musculus [18] = assay: Prodrug activation in BALB/c mouse assessed as 3-(tert-butyl)-1-cyclohexyl-1-(6-((2R,3R,4R,5S)-3,4,5-trihydroxy-2-(hydroxymethyl)piperidin-1-yl)hexyl)urea half life at 100 mg/kg, po administered as single dose by LC-MS/MS analysis; assay type: organism-based; conditions: in vivo; in short: as §1
Mus musculus [19] = assay: Prodrug activation in BALB/c mouse assessed as 3-(tert-butyl)-1-cyclohexyl-1-(6-((2R,3R,4R,5S)-3,4,5-trihydroxy-2-(hydroxymethyl)piperidin-1-yl)hexyl)urea Tmax at 100 mg/kg, po administered as single dose by LC-MS/MS analysis; assay type: organism-based; conditions: in vivo; in short: as §1
[20] = Half life in pooled human liver microsomes at 200 uM by LC-MS/MS analysis; assay type: ADME, microsome; conditions: liver microsomes; in short: as §2
[21] = Prodrug activation in simulated gastric fluid assessed as 3-(tert-butyl)-1-cyclohexyl-1-(6-((2R,3R,4R,5S)-3,4,5-trihydroxy-2-(hydroxymethyl)piperidin-1-yl)hexyl)urea formation at 5 uM measured after 4 hrs by LC-MS/MS analysis; in short: as §3
Mus musculus [22] = assay: Prodrug activation in BALB/c mouse assessed as 3-(tert-butyl)-1-cyclohexyl-1-(6-((2R,3R,4R,5S)-3,4,5-trihydroxy-2-(hydroxymethyl)piperidin-1-yl)hexyl)urea Tmax at 25 mg/kg, po administered as single dose by LC-MS/MS analysis; assay type: organism-based; conditions: in vivo; in short: as §1
[23] = Inhibition of pig liver endoplasmic reticulum alpha glucosidase-2 using 4-methylumbelliferyl-alpha-D-glucoside as substrate measured after 60 mins by fluorescence analysis; set-up: species or system Sus scrofa
[24] = Prodrug activation in human intestinal S9 fraction assessed as 3-(tert-butyl)-1-cyclohexyl-1-(6-((2R,3R,4R,5S)-3,4,5-trihydroxy-2-(hydroxymethyl)piperidin-1-yl)hexyl)urea formation by measuring prodrug remaining at 200 uM measured after 1 hr in presence or absence of NADPH by LC-MS/MS analysis; set-up: species or system Intestine; conditions: s9, 1 h
In short: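 Compounds incubated with intestinal S9 fraction for 1 h. Percent prodrug remaining and percent conversion to the parent were measured.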

Row | SMILES | t1/2 (Mus musculus [1]) [h] | remaining at 1 h, 200 µM [2] [%] | pEC50 [3] | remaining at 1 h, 200 µM [4] [%] | Drug metabolism [5] [%] | inhibition (Bos taurus) | remaining at 1 h, 200 µM [6] [%] | half-life at 200 µM [7] [min] | recovery at 2 h, 5 µM [8] [%] | AUC (Mus musculus [9]) [ng·mL·h] | Cmax (Mus musculus [10]) [ng/mL] | Cmax (Mus musculus [11]) [ng/mL] | remaining at 1 h, 200 µM [12] [%] | recovery at 2 h, 5 µM [13] [%] | AUC (Mus musculus [14]) [ng·mL·h] | pIC50 [15] | remaining at 2 h, 5 µM [16] [%] | Stability [17] [%] | t1/2 (Mus musculus [18]) [h] | Tmax (Mus musculus [19]) [min] | also measured
1 | CC(=O)OC[C@@H]1[C@@H](OC(C)=O)[C@H](OC(C)=O)[C@@H](OC(C)=O)CN1CCCCCCN(C(=O)NC(C)(C)C)C1CCCCC1 | 1.4 | 0 | 4.81 | 0 | 0 | Active | 0 | 2 | 42 | 359 | 1597 | 463 | 0 | 9 | 1912 | < 4.10 | 0 | 91 | 0.72 | 15 | half-life at 200 µM [20]: 3 min; Drug metabolism [21]: 0%; Tmax (Mus musculus [22]): 15 min; pIC50 [23]: < 4.00; Stability [24]: < 50%
2 | CC(C)C(=O)OC[C@@H]1[C@@H](OC(=O)C(C)C)[C@H](OC(=O)C(C)C)[C@@H](OC(=O)C(C)C)CN1CCCCCCN(C(=O)NC(C)(C)C)C1CCCCC1 | 0.58 | 7 | 4.02 | 5 | 0 | Active | 2 | 14 | < 60 | 197 | 195 | 1213 | 2 | < 60 | 362 | < 4.10 | 0 | 90 | 1.18 | 30 | half-life at 200 µM [20]: 10 min; Drug metabolism [21]: 0%; Tmax (Mus musculus [22]): 30 min; pIC50 [23]: < 4.00; Stability [24]: < 50%
3 | CCCC(=O)OC[C@@H]1[C@@H](OC(=O)CCC)[C@H](OC(=O)CCC)[C@@H](OC(=O)CCC)CN1CCCCCCN(C(=O)NC(C)(C)C)C1CCCCC1 | 1.72 | 12 | 4.79 | 10 | 0 | Active | 4 | 20 | < 60 | 529 | 998 | 15733 | 4 | < 60 | 3884 | < 4.10 | 0 | 72 | 2.29 | 30 | half-life at 200 µM [20]: 14 min; Drug metabolism [21]: 0%; Tmax (Mus musculus [22]): 15 min; pIC50 [23]: < 4.00; Stability [24]: < 50%
